These results are taken from ChEMBL document CHEMBL4354797, “Novel Pyrazolo[4,3- d]pyrimidine as Potent and Orally Active Inducible Nitric Oxide Synthase (iNOS) Dimerization Inhibitor with Efficacy in Rheumatoid Arthritis Mouse Model” (J Med Chem, 2019).

In general, inhibition refers to the relative decrease from the control value, in per cent.

Calls of active or inactive are those of the source. No cut-off for these calls is given here.

This assay concerns RAW264.7. The assay can be described thus: Antiinflammatory activity in mouse RAW264.7 cells assessed as inhibition of LPS-induced NO production at 10 uM preincubated for 1 hr followed by LPS addition and measured after 24 hrs by Griess reagent-based assay relative to control. The format is functional. Summed up: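 RAW 264.7 cells pretreated with compound for 1 h, then LPS 1 µg/mL for 24 h. Single-point inhibition at 10 µM. IC50 by regression of inhibition over several concentrations. At least three independent experiments.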
Background: Griess reagent forms a coloured azo dye with nitrite.
Regarding `CCCc1nn(C)c2c(NCCc3ccc(OC)cc3)nc(-c3cc(OC)c(OC)c(OC)c3)nc12`, the inhibition at 10 µM is 10.2%. On to `CCCc1nn(C)c2c(NCc3ccc(Br)cc3)nc(/C=C/c3cc(OC)c(OC)c(OC)c3)nc12`, for which the inhibition at 10 µM stood at 53.9%. Same read-out and setting: as for `CCCc1nn(C)c2c(NCCc3ccc(OC)cc3)nc(/C=C/c3ccccc3)nc12`, the figure is 48%. Still for that read-out and setting: as for `CCCc1nn(C)c2c(Nc3ccc(C(=O)N4CCN(CC)CC4)cc3)nc(/C=C/c3cc(OC)c(OC)c(OC)c3)nc12`, the figure is 15.4%; as for `CCCc1nn(C)c2c(N(C)C)nc(/C=C/c3ccccc3)nc12`, 27.1%.

Take `CCCc1nn(C)c2c(NCc3ccc(Br)cc3)nc(/C=C/c3ccco3)nc12`: the inhibition at 10 µM was 40.6%. Still for that read-out and setting: as for `CCCc1nn(C)c2c(NCc3ccco3)nc(/C=C/c3ccco3)nc12`, the figure is 52.3%. Same read-out and setting: as for `CCCc1nn(C)c2c(Nc3ccccc3)nc(/C=C/c3cc(OC)c(OC)c(OC)c3)nc12`, the figure is 48.1%.

On to `CCCc1nn(C)c2c(Nc3ccc(OC)cc3)nc(/C=C/c3cc(OC)c(OC)c(OC)c3)nc12`, for which the inhibition at 10 µM worked out at 63.2%. For the molecule `CCCc1nn(C)c2c(Nc3ccc(Cl)cc3)nc(/C=C/c3cc(OC)c(OC)c(OC)c3)nc12`, the inhibition at 10 µM worked out at 25.3%. Turning to `CCCc1nn(C)c2c(Nc3ccc(C(=O)OC)cc3)nc(-c3cc(OC)c(OC)c(OC)c3)nc12`, the inhibition at 10 µM was found to be 17.3%. The same measure, in the same setting: for `CCCc1nn(C)c2c(Nc3ccc(C(=O)OC)cc3)nc(/C=C/c3ccccc3)nc12` the value was 42.4%; for `CCCc1nn(C)c2c(N3CCCCC3)nc(-c3cc(OC)c(OC)c(OC)c3)nc12`, 7.6%. Regarding `CCCc1nn(C)c2c(N3CCCC3)nc(/C=C/c3cc(OC)c(OC)c(OC)c3)nc12`, the inhibition at 10 µM was 15.5%. As to `CCCc1nn(C)c2c(Nc3cccc(C)c3)nc(-c3cc(OC)c(OC)c(OC)c3)nc12`, the inhibition entry is “inactive”.

`CCCc1nn(C)c2c(NCCc3ccccc3)nc(/C=C/c3cc(OC)c(OC)c(OC)c3)nc12`: the inhibition at 10 µM stood at 86.1%.

Regarding `CCCc1nn(C)c2c(NCc3ccccc3OC)nc(/C=C/c3ccco3)nc12`, the inhibition at 10 µM stood at 38.4%. Turning to `CCCc1nn(C)c2c(Nc3ccc(Br)cc3)nc(/C=C/c3cc(OC)c(OC)c(OC)c3)nc12`, the inhibition at 10 µM worked out at 33%. Still for that read-out and setting: as for `CCCc1nn(C)c2c(NCCc3ccccc3)nc(-c3cc(OC)c(OC)c(OC)c3)nc12`, the figure is 20.2%; as for `CCCc1nn(C)c2c(NCCc3ccccc3Cl)nc(/C=C/c3cc(OC)c(OC)c(OC)c3)nc12`, 46.9%; as for `CCCc1nn(C)c2c(N3CCCCC3)nc(/C=C/c3cc(OC)c(OC)c(OC)c3)nc12`, 16.3%. Still for that read-out and setting: as for `CCCc1nn(C)c2c(NCCc3ccccc3F)nc(/C=C/c3cc(OC)c(OC)c(OC)c3)nc12`, the figure is 85%. For the molecule `CCCc1nn(C)c2c(NCCc3ccc(Cl)cc3)nc(/C=C/c3ccccc3)nc12`, the inhibition at 10 µM is 10.7%. Still for that read-out and setting: as for `CCCc1nn(C)c2c(Nc3cccc(C(F)(F)F)c3)nc(/C=C/c3cc(OC)c(OC)c(OC)c3)nc12`, the figure is 38.2%.

With `CCCc1nn(C)c2c(Nc3cccc(C)c3)nc(/C=C/c3ccccc3)nc12`, the inhibition at 10 µM came out at 15.3%.

Turning to `CCCc1nn(C)c2c(Nc3cccc(C)c3)nc(/C=C/c3cc(OC)c(OC)c(OC)c3)nc12`, the inhibition at 10 µM is 25.8%. Take `CCCc1nn(C)c2c(NCCc3ccccc3F)nc(/C=C/c3ccco3)nc12`: the inhibition at 10 µM is 73%.

For the molecule `CCCc1nn(C)c2c(Nc3cccc(C)c3)nc(/C=C/c3ccco3)nc12`, the inhibition at 10 µM turned out to be 8.9%. On the same count and under the same terms, as for `CCCc1nn(C)c2c(NCc3ccccc3Cl)nc(/C=C/c3cc(OC)c(OC)c(OC)c3)nc12`, the figure is 90%; as for `CCCc1nn(C)c2c(NCCc3ccccc3)nc(/C=C/c3ccccc3)nc12`, 48.6%. Same read-out and setting: as for `CCCc1nn(C)c2c(NC)nc(-c3cc(OC)c(OC)c(OC)c3)nc12`, the figure is 21.6%; as for `CCCc1nn(C)c2c(NCc3ccc(C(F)(F)F)cc3)nc(/C=C/c3cc(OC)c(OC)c(OC)c3)nc12`, 54.6%; as for `CCCc1nn(C)c2c(NCc3ccc(C(F)(F)F)cc3)nc(/C=C/c3ccco3)nc12`, 50.2%. Turning to `CCCc1nn(C)c2c(NCc3ccc(F)cc3)nc(/C=C/c3cc(OC)c(OC)c(OC)c3)nc12`, the inhibition at 10 µM was 69.7%. For `CCCc1nn(C)c2c(Nc3cccc(C(F)(F)F)c3)nc(-c3cc(OC)c(OC)c(OC)c3)nc12`, the inhibition result is “inactive”. As to `CCCc1nn(C)c2c(N3CCN(CC)CC3)nc(/C=C/c3ccccc3)nc12`, the inhibition at 10 µM worked out at 10.2%. With `CCCc1nn(C)c2c(Nc3ccc(C(=O)N4CCN(CC)CC4)cc3)nc(-c3cc(OC)c(OC)c(OC)c3)nc12`, the inhibition at 10 µM is 27.6%. Regarding `CCCc1nn(C)c2c(N(C)C)nc(/C=C/c3cc(OC)c(OC)c(OC)c3)nc12`, the inhibition at 10 µM came to 82.1%. As to `CCCc1nn(C)c2c(NCc3ccc(F)cc3)nc(/C=C/c3ccco3)nc12`, the inhibition at 10 µM was 50.7%. Take `CCCc1nn(C)c2c(NCCc3cccc(Cl)c3)nc(/C=C/c3cc(OC)c(OC)c(OC)c3)nc12`: the inhibition at 10 µM is 80%. The same measure, in the same setting: as for `CCCc1nn(C)c2c(N3CCOCC3)nc(-c3cc(OC)c(OC)c(OC)c3)nc12`, the figure is 5.2%; as for `CCCc1nn(C)c2c(Nc3cccc(C(F)(F)F)c3)nc(/C=C/c3ccccc3)nc12`, 14.6%; as for `CCCc1nn(C)c2c(NCCCN3CCOCC3)nc(/C=C/c3ccccc3)nc12`, 42.4%. Same read-out and setting: as for `CCCc1nn(C)c2c(NCc3ccc(Cl)cc3)nc(/C=C/c3ccccc3)nc12`, the figure is 24.2%. As to `CCCc1nn(C)c2c(NCCc3ccccc3Cl)nc(/C=C/c3ccccc3)nc12`, the inhibition at 10 µM amounted to 14.3%.

Turning to `CCCc1nn(C)c2c(NCc3ccco3)nc(/C=C/c3cc(OC)c(OC)c(OC)c3)nc12`, the inhibition at 10 µM turned out to be 62.1%. On the same count and under the same terms, for `CCCc1nn(C)c2c(Nc3ccc(C(=O)O)cc3)nc(/C=C/c3cc(OC)c(OC)c(OC)c3)nc12` the value was 15.3%.

Take `CCCc1nn(C)c2c(Nc3ccc(OC(F)(F)F)cc3)nc(/C=C/c3cc(OC)c(OC)c(OC)c3)nc12`: the inhibition at 10 µM amounted to 16.4%. On the same count and under the same terms, as for `CCCc1nn(C)c2c(N3CCOCC3)nc(/C=C/c3cc(OC)c(OC)c(OC)c3)nc12`, the figure is 81%; as for `CCCc1nn(C)c2c(NCc3cccc(OC)c3)nc(/C=C/c3ccco3)nc12`, 35.6%; as for `CCCc1nn(C)c2c(NCCc3ccccc3Cl)nc(/C=C/c3ccco3)nc12`, 70.8%. The same measure, in the same setting: as for `CCCc1nn(C)c2c(Nc3cccc(Br)c3)nc(/C=C/c3cc(OC)c(OC)c(OC)c3)nc12`, the figure is 31%; as for `CCCc1nn(C)c2c(Nc3ccccc3)nc(-c3cc(OC)c(OC)c(OC)c3)nc12`, 22.2%; as for `CCCc1nn(C)c2c(Nc3ccc(F)c(C(F)(F)F)c3)nc(/C=C/c3cc(OC)c(OC)c(OC)c3)nc12`, 82.6%. Still for that read-out and setting: for `CCCc1nn(C)c2c(Nc3ccccc3Br)nc(/C=C/c3cc(OC)c(OC)c(OC)c3)nc12` the value was 38.5%; for `CCCc1nn(C)c2c(NCc3ccc(Cl)cc3)nc(/C=C/c3cc(OC)c(OC)c(OC)c3)nc12`, 67.2%; for `CCCc1nn(C)c2c(NCc3ccc(OC)cc3)nc(/C=C/c3cc(OC)c(OC)c(OC)c3)nc12`, 73.1%. In the case of `CCCc1nn(C)c2c(Nc3ccc(C(=O)NC(C)(C)C)cc3)nc(/C=C/c3cc(OC)c(OC)c(OC)c3)nc12`, the inhibition at 10 µM was determined as 10.6%.

Take `CCCc1nn(C)c2c(Nc3ccc(C(=O)OC)cc3)nc(/C=C/c3cc(OC)c(OC)c(OC)c3)nc12`: the inhibition at 10 µM came to 10.3%. Regarding `CCCc1nn(C)c2c(NC(C)CC)nc(/C=C/c3cc(OC)c(OC)c(OC)c3)nc12` (stereo not drawn), the inhibition at 10 µM is 75%.

Take `CCCc1nn(C)c2c(N3CCCCC3)nc(/C=C/c3ccccc3)nc12`: the inhibition at 10 µM was 7.7%. On to `CCCCNC(=O)c1ccc(Nc2nc(-c3cc(OC)c(OC)c(OC)c3)nc3c(CCC)nn(C)c23)cc1`, for which the inhibition entry is “inactive”. With `CCCc1nn(C)c2c(NCCc3ccc(Cl)cc3)nc(-c3cc(OC)c(OC)c(OC)c3)nc12`, the inhibition at 10 µM was 22.2%. On the same count and under the same terms, as for `CCCc1nn(C)c2c(NCc3ccccc3Cl)nc(/C=C/c3ccco3)nc12`, the figure is 54.8%; as for `CCCc1nn(C)c2c(NCCc3ccc(O)cc3)nc(/C=C/c3cc(OC)c(OC)c(OC)c3)nc12`, 15%. The same measure, in the same setting: as for `CCCc1nn(C)c2c(Nc3ccccc3C)nc(/C=C/c3cc(OC)c(OC)c(OC)c3)nc12`, the figure is 54.4%. On the same count and under the same terms, as for `CCCc1nn(C)c2c(NCCc3ccccc3F)nc(/C=C/c3ccccc3)nc12`, the figure is 43.9%; as for `CCCc1nn(C)c2c(NCCc3ccccc3)nc(/C=C/c3ccco3)nc12`, 36.4%; as for `CCCc1nn(C)c2c(NCc3ccc(OC)cc3)nc(/C=C/c3ccco3)nc12`, 43.8%. Take `CCCc1nn(C)c2c(Nc3cccc(C(F)(F)F)c3)nc(/C=C/c3ccco3)nc12`: the inhibition at 10 µM worked out at 8.9%. As to `CCCCNC(=O)c1ccc(Nc2nc(/C=C/c3cc(OC)c(OC)c(OC)c3)nc3c(CCC)nn(C)c23)cc1`, the inhibition at 10 µM worked out at 35.9%. For `CCCc1nn(C)c2c(N(C)C)nc(-c3cc(OC)c(OC)c(OC)c3)nc12`, the inhibition at 10 µM came out at 21.2%. Same read-out and setting: as for `CCCc1nn(C)c2c(NCc3cccc(OC)c3)nc(/C=C/c3cc(OC)c(OC)c(OC)c3)nc12`, the figure is 70.9%; as for `CCCc1nn(C)c2c(N3CCOCC3)nc(/C=C/c3ccccc3)nc12`, 10.2%. For the molecule `CCCc1nn(C)c2c(NC(C)C)nc(/C=C/c3ccco3)nc12`, the inhibition at 10 µM was found to be 37.7%.

For `CCCc1nn(C)c2c(N(C)C)nc(/C=C/c3ccco3)nc12`, the inhibition at 10 µM was 30.6%.

In the case of `CCCc1nn(C)c2c(N3CCCC3)nc(/C=C/c3ccccc3)nc12`, the inhibition at 10 µM turned out to be 6.3%.

On to `CCCc1nn(C)c2c(Nc3ccc(C(F)(F)F)cc3)nc(/C=C/c3cc(OC)c(OC)c(OC)c3)nc12`, for which the inhibition at 10 µM was 37.8%.
